Article PMC10439066 (Drugs in R&D, 2023)

How the values were obtained:
BSEP (vesicle assay) = BSEP (vesicle assay) (Homo sapiens, UniProt O95342); test: Transporter inhibition, vesicle assay; format: in vitro ADME; settings: read-out: Inhibition characteristics in vitro IC50
[1] = AKRENDO1 population pharmacokinetic analysis; format: in vivo, human; settings: 3 mg OD relative to all doses >3 mg; 95% confidence interval, 11–59; popPK model
serum androsterone = test: AKRENDO1 pharmacodynamics; format: in vivo, human; settings: completers
AKR1C3 = molecular target: T1, AKR1C3 (Homo sapiens, UniProt P42330); test: AKR1C3 biochemical assay; settings: in vitro
T1 sequence (P42330 1-323): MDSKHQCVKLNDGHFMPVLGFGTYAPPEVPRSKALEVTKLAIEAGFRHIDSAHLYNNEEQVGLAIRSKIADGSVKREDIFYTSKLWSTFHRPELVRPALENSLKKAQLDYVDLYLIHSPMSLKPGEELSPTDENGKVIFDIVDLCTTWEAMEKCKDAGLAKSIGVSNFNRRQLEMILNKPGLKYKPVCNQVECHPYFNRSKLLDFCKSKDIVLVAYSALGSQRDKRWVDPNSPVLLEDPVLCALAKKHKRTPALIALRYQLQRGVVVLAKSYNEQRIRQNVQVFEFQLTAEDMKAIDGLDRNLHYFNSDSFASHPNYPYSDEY

estrogen receptor = settings: cited from earlier work
androgen receptor = settings: cited from earlier work
human AKR1D1 = molecular target: T2, human AKR1D1 (Homo sapiens, UniProt P51857); test: AKR1D1 inhibition, cortisone as model substrate; format: biochemical
T2 sequence (P51857 1-326): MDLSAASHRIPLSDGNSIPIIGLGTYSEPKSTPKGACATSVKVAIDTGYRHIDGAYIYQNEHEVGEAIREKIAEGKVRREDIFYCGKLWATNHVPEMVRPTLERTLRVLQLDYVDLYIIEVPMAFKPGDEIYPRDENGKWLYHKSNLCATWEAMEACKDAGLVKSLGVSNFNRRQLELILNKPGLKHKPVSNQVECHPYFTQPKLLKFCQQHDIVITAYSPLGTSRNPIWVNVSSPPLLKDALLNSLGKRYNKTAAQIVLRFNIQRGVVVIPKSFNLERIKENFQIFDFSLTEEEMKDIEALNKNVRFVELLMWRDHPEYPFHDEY

female rats = test: Repeat-dose in vivo toxicity study, rat; design: species or system Wistar strain); settings: up to highest tested dose of 70 mg/kg, 13 weeks, Bayer data on file
recombinant human AKR1C4 = molecular target: T3, recombinant human AKR1C4 (Homo sapiens, UniProt P17516); test: Related enzyme screen; format: biochemical; settings: preclinical screen
T3 sequence (P17516 1-323): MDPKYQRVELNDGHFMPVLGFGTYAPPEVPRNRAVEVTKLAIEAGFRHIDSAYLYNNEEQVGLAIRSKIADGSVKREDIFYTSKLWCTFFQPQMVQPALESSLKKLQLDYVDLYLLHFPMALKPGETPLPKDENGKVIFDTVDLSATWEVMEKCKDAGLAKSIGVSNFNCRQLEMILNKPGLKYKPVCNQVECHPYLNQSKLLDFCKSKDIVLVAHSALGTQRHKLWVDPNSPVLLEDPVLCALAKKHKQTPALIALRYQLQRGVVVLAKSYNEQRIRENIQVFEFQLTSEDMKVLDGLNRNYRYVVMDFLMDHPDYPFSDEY

[2] = system: 134 human targets including G protein-coupled and nuclear receptors, ion channels, transporters, and enzymes; test: Specificity panel
[3] = 60 mg BID; cited from earlier work
[4] = system: adult premenopausal women with endometriosis-related pain symptoms; test: AKRENDO1 phase IIa trial, adverse events; format: in vivo, human
Outline: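 Randomized, placebo-controlled phase IIa trial in women ≥18 years with surgically or imaging-confirmed endometriosis who met defined pain criteria. Oral dosing: 3 mg OD, 10 mg OD, 30 mg OD, 30 mg BID, 60 mg BID, or placebo for 12 weeks. Visits at days 10, 28, 56 and 84 (±4 d), plus follow-up 2 weeks after end of treatment. Incidence of AEs, SAEs and TEAEs recorded.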

Chain of BSEP (vesicle assay) (O95342 whole entry): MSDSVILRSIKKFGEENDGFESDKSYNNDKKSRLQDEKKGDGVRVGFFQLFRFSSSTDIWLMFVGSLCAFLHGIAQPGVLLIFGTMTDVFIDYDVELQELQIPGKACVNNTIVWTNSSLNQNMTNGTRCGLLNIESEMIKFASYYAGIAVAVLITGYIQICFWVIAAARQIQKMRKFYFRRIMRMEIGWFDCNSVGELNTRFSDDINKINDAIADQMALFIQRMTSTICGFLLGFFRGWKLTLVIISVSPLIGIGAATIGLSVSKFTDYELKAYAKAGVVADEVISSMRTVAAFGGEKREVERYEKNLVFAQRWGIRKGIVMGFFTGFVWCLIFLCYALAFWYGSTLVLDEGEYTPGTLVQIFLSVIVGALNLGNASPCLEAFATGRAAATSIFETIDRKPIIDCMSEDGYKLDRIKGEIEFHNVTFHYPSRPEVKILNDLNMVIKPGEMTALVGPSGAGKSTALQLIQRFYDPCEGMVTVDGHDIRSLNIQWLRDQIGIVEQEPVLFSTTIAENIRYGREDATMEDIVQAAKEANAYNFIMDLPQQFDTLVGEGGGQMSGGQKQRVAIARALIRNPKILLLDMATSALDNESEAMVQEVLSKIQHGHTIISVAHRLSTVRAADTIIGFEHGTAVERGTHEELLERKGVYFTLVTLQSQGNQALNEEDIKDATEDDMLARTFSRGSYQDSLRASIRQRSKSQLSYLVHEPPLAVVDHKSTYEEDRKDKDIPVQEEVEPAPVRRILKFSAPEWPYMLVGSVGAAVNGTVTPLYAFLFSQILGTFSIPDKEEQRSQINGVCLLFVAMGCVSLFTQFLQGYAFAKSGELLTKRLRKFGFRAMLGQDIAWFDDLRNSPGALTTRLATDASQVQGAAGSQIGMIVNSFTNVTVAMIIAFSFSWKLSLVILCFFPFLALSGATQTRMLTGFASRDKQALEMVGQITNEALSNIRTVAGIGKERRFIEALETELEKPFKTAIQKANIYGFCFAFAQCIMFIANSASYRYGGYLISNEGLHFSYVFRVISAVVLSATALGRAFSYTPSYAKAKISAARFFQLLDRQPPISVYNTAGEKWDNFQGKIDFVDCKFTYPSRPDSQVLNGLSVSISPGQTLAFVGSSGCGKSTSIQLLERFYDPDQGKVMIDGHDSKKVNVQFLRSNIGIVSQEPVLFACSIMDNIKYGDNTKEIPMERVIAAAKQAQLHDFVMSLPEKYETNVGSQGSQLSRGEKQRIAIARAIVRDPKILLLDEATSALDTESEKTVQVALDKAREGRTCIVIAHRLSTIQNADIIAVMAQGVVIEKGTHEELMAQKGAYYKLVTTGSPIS

**Q.** Which results are given for CN(CCC(=O)O)C(=O)c1ccc2c(c1)CC[C@@H]1[C@@H]2CC[C@]2(C)C(c3cncc(F)c3)=CC[C@@H]12 [BAY1128688]?
**A.** IC50 (BSEP (vesicle assay)): 3.6 µM; increase in relative bioavailability [1]: 35%; cyclicity of sex hormones (serum androsterone): No changes; serum concentrations of androsterone (serum androsterone; from visit 4 onwards, 12 weeks): increased dose-dependently; IC50 (AKR1C3): < 0.002 µM; agonism or antagonism (estrogen receptor): no relevant agonism or antagonism; agonism or antagonism (androgen receptor): no relevant agonism or antagonism; inhibition of human AKR1D1 activity (human AKR1D1; 100 µM, cortisone as model substrate, Bayer AG, data on file): 11%; activity against related enzyme (human AKR1D1; preclinical screen): no relevant activity; hepatotoxicity (female rats): No hepatotoxicity was observed; activity against related enzyme (recombinant human AKR1C4): no relevant activity; interactions in specificity panel [2]: no relevant interactions; total concentration in human plasma [3]: approximately 10 µM; unbound maximum steady-state concentration in human plasma [3]: < 0.1 µM; Any AE ([4]; 3 mg OD n = 11): 8 (72.7) Number (%); Any SAE ([4]; 3 mg OD n = 11): 1 (9.1) Number (%); Any TEAE ([4]; 3 mg OD n = 11): 5 (45.5) Number (%); Any TESAE ([4]; 3 mg OD n = 11): 1 (9.1) Number (%); Discontinuation due to TEAE ([4]; 3 mg OD n = 11): 0 Number (%); Discontinuation due to TESAE ([4]; 3 mg OD n = 11): 0 Number (%); Procedure-related TEAE ([4]; 3 mg OD n = 11): 0 Number (%); SAE related to procedure ([4]; 3 mg OD n = 11): 0 Number (%); Study-drug-related SAE ([4]; 3 mg OD n = 11): 0 Number (%); Study-drug-related TEAE ([4]; 3 mg OD n = 11): 4 (36.4) Number (%); participants with TEAEs ([4]; 10 mg OD): 32.3%; participants with study-drug-related TEAEs ([4]; 10 mg OD): 9.7%; Any AE ([4]; 10 mg OD n = 31): 16 (51.6) Number (%); Any SAE ([4]; 10 mg OD n = 31): 0 Number (%); Any TEAE ([4]; 10 mg OD n = 31): 10 (32.3) Number (%); Any TESAE ([4]; 10 mg OD n = 31): 0 Number (%); Discontinuation due to TEAE ([4]; 10 mg OD n = 31): 1 (3.2) Number (%); Discontinuation due to TESAE ([4]; 10 mg OD n = 31): 0 Number (%); Procedure-related TEAE ([4]; 10 mg OD n = 31): 0 Number (%); SAE related to procedure ([4]; 10 mg OD n = 31): 0 Number (%); Study-drug-related SAE ([4]; 10 mg OD n = 31): 0 Number (%); Study-drug-related TEAE ([4]; 10 mg OD n = 31): 3 (9.7) Number (%); Any AE ([4]; 30 mg BID n = 11): 7 (63.6) Number (%); Any SAE ([4]; 30 mg BID n = 11): 0 Number (%); Any TEAE ([4]; 30 mg BID n = 11): 6 (54.5) Number (%); Any TESAE ([4]; 30 mg BID n = 11): 0 Number (%); Discontinuation due to TEAE ([4]; 30 mg BID n = 11): 2 (18.2) Number (%); Discontinuation due to TESAE ([4]; 30 mg BID n = 11): 0 Number (%); Procedure-related TEAE ([4]; 30 mg BID n = 11): 0 Number (%); SAE related to procedure ([4]; 30 mg BID n = 11): 0 Number (%); Study-drug-related SAE ([4]; 30 mg BID n = 11): 0 Number (%); Study-drug-related TEAE ([4]; 30 mg BID n = 11): 2 (18.2) Number (%); participants with TEAEs ([4]; 30 mg OD): 90.0%; Any AE ([4]; 30 mg OD n = 10): 9 (90.0) Number (%); Any SAE ([4]; 30 mg OD n = 10): 2 (20.0) Number (%); Any TEAE ([4]; 30 mg OD n = 10): 9 (90.0) Number (%); Any TESAE ([4]; 30 mg OD n = 10): 2 (20.0) Number (%); Discontinuation due to TEAE ([4]; 30 mg OD n = 10): 0 Number (%); Discontinuation due to TESAE ([4]; 30 mg OD n = 10): 0 Number (%); Procedure-related TEAE ([4]; 30 mg OD n = 10): 0 Number (%); SAE related to procedure ([4]; 30 mg OD n = 10): 0 Number (%); Study-drug-related SAE ([4]; 30 mg OD n = 10): 1 (10.0) Number (%); Study-drug-related TEAE ([4]; 30 mg OD n = 10): 4 (40.0) Number (%); participants with study-drug-related TEAEs ([4]; 60 mg BID): 51.9%; Any AE ([4]; 60 mg BID n = 27): 23 (85.2) Number (%); Any SAE ([4]; 60 mg BID n = 27): 1 (3.7) Number (%); Any TEAE ([4]; 60 mg BID n = 27): 21 (77.8) Number (%); Any TESAE ([4]; 60 mg BID n = 27): 1 (3.7) Number (%); Discontinuation due to TEAE ([4]; 60 mg BID n = 27): 3 (11.1) Number (%); Discontinuation due to TESAE ([4]; 60 mg BID n = 27): 0 Number (%); Procedure-related TEAE ([4]; 60 mg BID n = 27): 2 (7.4) Number (%); SAE related to procedure ([4]; 60 mg BID n = 27): 0 Number (%); Study-drug-related SAE ([4]; 60 mg BID n = 27): 1 (3.7) Number (%); Study-drug-related TEAE ([4]; 60 mg BID n = 27): 14 (51.9) Number (%)
